The target in series [1] is Macrophage colony-stimulating factor 1 receptor (Homo sapiens, UniProt P07333). Put plainly: Inhibition of recombinant human His-tagged CSF1R cytoplasmic domain (538 to 910 residues) expressed in baculovirus using tyr4 peptide as substrate after 1 hr by FRET-based Z'-Lyte assay. In outline: (§1)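 Z′-Lyte FRET assay with CSF1R or EGFR and 2 μM Tyr4 peptide substrate in 1× kinase buffer. ATP was supplied as a 100 μM solution, a stock and not the final concentration. Compounds were 3-fold serially diluted in DMSO. Reaction ran 1 h at room temperature, followed by 1 h development and a stop reagent. Phospho-peptide, no-ATP and DMSO controls were included. IC50 by curve fitting; mean of at least three independent experiments.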
Chain of Macrophage colony-stimulating factor 1 receptor (P07333 whole entry, the tested form may be a part): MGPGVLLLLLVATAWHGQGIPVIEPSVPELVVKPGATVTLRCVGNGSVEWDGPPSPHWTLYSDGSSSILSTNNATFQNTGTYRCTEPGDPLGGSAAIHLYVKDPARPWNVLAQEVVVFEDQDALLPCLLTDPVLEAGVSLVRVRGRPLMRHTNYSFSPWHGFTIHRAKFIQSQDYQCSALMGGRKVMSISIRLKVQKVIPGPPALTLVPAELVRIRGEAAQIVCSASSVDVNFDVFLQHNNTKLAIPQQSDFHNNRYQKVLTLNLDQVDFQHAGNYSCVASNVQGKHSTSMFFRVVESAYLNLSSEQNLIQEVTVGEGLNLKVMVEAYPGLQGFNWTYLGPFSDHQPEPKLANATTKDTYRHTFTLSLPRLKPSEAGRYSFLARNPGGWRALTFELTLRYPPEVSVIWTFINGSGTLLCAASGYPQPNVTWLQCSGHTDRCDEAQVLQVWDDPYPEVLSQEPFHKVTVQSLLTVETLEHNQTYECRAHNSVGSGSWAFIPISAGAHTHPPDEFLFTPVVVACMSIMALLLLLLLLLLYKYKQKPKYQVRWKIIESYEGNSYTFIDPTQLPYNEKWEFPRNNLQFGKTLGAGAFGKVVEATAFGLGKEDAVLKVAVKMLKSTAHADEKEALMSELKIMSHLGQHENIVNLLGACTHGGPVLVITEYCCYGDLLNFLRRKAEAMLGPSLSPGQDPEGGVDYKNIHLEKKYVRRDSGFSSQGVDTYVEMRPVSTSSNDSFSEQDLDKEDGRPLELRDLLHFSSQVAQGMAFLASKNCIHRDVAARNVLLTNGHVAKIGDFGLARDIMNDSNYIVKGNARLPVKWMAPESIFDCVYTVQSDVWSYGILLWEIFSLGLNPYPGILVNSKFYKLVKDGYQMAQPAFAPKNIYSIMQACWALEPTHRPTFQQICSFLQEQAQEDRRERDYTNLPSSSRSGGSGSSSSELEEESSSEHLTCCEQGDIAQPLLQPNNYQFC

Another series is filed under the species Homo sapiens. Put plainly: Selectivity ratio of IC50 for recombinant human wild type GST-tagged EGFR cytoplasmic domain (668 to 1210 residues) expressed in baculovirus to IC50 for recombinant human His-tagged CSF1R cytoplasmic domain (538 to 910 residues) expressed in baculovirus. In outline:
as §1

The target in series [2] is Epidermal growth factor receptor (Homo sapiens, UniProt P00533). The series is described as follows: Inhibition of recombinant human wild type GST-tagged EGFR cytoplasmic domain (668 to 1210 residues) expressed in baculovirus using tyr4 peptide as substrate after 1 hr by FRET-based Z'-Lyte assay.
Chain of Epidermal growth factor receptor (P00533 whole entry, the tested form may be a part): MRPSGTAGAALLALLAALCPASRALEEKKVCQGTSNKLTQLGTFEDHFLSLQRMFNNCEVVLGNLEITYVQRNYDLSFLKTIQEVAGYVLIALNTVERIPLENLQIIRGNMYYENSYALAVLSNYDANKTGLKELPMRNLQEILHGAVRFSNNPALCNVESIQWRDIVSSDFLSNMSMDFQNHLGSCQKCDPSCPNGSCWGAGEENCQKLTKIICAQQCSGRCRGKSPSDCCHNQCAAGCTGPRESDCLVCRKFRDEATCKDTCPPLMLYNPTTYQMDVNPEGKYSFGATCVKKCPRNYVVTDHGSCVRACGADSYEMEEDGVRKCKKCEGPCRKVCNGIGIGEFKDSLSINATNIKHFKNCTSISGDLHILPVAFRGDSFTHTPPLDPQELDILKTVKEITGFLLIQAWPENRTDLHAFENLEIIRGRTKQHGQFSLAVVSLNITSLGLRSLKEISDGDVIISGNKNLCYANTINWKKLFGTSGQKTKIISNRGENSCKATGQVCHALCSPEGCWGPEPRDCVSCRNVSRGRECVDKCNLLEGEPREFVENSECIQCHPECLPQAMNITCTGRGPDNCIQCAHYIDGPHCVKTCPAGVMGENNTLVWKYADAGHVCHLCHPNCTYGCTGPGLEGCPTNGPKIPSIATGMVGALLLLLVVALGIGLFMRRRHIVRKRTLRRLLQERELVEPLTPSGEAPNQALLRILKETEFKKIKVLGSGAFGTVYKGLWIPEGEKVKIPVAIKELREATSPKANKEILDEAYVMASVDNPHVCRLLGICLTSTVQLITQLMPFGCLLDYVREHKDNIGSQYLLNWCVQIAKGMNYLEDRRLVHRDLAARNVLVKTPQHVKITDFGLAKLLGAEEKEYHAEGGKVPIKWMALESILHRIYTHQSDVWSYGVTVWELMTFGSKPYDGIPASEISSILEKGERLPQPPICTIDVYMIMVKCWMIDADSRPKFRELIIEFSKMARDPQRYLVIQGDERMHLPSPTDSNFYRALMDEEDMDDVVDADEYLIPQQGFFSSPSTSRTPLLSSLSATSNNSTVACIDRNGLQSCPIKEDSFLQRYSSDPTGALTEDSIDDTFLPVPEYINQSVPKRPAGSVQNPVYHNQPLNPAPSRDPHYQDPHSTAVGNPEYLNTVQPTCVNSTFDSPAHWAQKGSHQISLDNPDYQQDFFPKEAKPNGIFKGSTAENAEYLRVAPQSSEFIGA
Series [3] in a line: Half life in Sprague-Dawley rat at 25 mg/kg administered via oral gavage measured up to 72 hrs by LC/MS analysis. The format is ADME, organism-based. The settings on record: in vivo. The gist of the method:
(§2)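 Male Sprague-Dawley rats, 4–6 weeks old, acclimatised 1 week, were dosed iv at 5 mg/kg or by oral gavage at 25 mg/kg. Vehicle was 2% DMSO, 4% EtOH, 4% castor oil, 90% H2O. Blood was drawn by orbital sinus puncture from 2 min to 72 h into heparinized tubes. Plasma was assayed by LC/MS with propranolol as internal standard. Three animals per group.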

Series [4] in a line: Oral bioavailability in Sprague-Dawley rat at 25 mg/kg administered via gavage measured up to 72 hrs by LC/MS analysis. The settings on record: in vivo. The format is ADME, organism-based. In outline: as §2
The test system of series [5] is Rattus norvegicus. Put plainly: Apparent clearance in Sprague-Dawley rat at 25 mg/kg administered via oral gavage measured up to 72 hrs by LC/MS analysis. The format is ADME, organism-based. The settings on record: in vivo, iv, 5 mg/kg, in the assay text read “5 mg/kg administered intravenously” for “25 mg/kg administered via oral gavage”. The gist of the method: as §2

Series [6] can be described thus: Cmax in Sprague-Dawley rat at 25 mg/kg administered via oral gavage measured up to 72 hrs by LC/MS analysis. The format is ADME, organism-based. Set-up: dose 25 mg/kg, route oral. The settings on record: in vivo. The gist of the method: as §2
The nature of series [7]: AUC (0 to infinity) in Sprague-Dawley rat at 5 mg/kg, iv measured up to 72 hrs by LC/MS analysis. It counts as ADME, organism-based. Set-up: dose 5 mg/kg, time infinity, route intravenous. The settings on record: in vivo. In outline:
as §2

Series [8] is described as follows: Half life in Sprague-Dawley rat at 5 mg/kg, iv measured up to 72 hrs by LC/MS analysis. The format is ADME, organism-based. The note with it: in vivo. The gist of the method:
as §2

Series [9] concerns Rattus norvegicus. Put plainly: AUC (0 to infinity) in Sprague-Dawley rat at 25 mg/kg administered via oral gavage measured up to 72 hrs by LC/MS analysis. It counts as ADME, organism-based. Set-up: dose 25 mg/kg, route oral, time infinity. The note with it: in vivo. In outline: as §2

Usually IC50 stands for the point on the concentration scale where inhibition reaches its midpoint. On to `CCC(=O)N1CC[C@H](N2C(=O)N(c3cccc(OC)c3Cl)Cc3cnc(Nc4ccc(N5CCN(C)CC5)c(C)c4)nc32)C1`, for which the results for the IC50 in series [1] and in [2] were 4.4 nM and 413 nM, respectively. Besides, the Ratio IC50 in the series listed under Homo sapiens was in the range of 99 to 200.
The like results for `CCC(=O)N1CC[C@H](N2C(=O)N(c3cccc(OC)c3F)Cc3cnc(Nc4ccc(N5CCN(C)CC5)c(C)c4)nc32)C1` were, in that order, 4.5 nM, 421 nM and 99 to 200.
One may read the half-life as the time in which the quantity being followed falls by half. Lower therefore signals fast loss. Broadly, the bioavailability is the share of a dose that reaches the circulation, judged against a reference dose that is usually intravenous. Low readings indicate poor availability, high ones good availability. What is called Cmax is the highest concentration seen after dosing. Usually AUC(0-inf) stands for the area under the concentration-time curve extrapolated to infinity. What is called AUC is concentration integrated over time. Low readings indicate low exposure, high ones high exposure. For `CCC(=O)N1CC[C@H](N2C(=O)N(c3cc(OC)ccc3F)Cc3cnc(Nc4ccc(N5CCN(C)CC5)c(C)c4)nc32)C1`, the IC50 in [1] was determined as 2 nM; in [2], 362 nM. The half-life is 1.6 h in [3] and 2.3 h in series [8]. Moreover, the Ratio IC50 in the series filed under Homo sapiens was 99 to 200. Further, in series [4], the bioavailability amounted to 17.1%. Besides, the “CL(app)” value with Rattus norvegicus [5] worked out at 44 mL/min/kg. The same compound displayed a Cmax in series [6] of 396 ng/mL. This compound yielded an AUC(0-inf) in series [7] of 1900 ng·h/mL. In addition, the AUC with Rattus norvegicus [9] came to 1630 ng·h/mL.
Turning to `CCC(=O)N1CC[C@H](N2C(=O)N(c3cccc(OC)c3)Cc3cnc(Nc4ccc(N5CCN(C)CC5)c(C)c4)nc32)C1`, the IC50 in series [1] was found to be 4.5 nM; in [2], 417 nM. The Ratio IC50 in the series listed under Homo sapiens came out at 92.
Consider `CCC(=O)N1CC[C@H](N2C(=O)N(c3cc(OC)ccc3Cl)Cc3cnc(Nc4ccc(N5CCN(C)CC5)c(C)c4)nc32)C1`, for which, in series [1], the IC50 worked out at 2.1 nM. Besides, the half-life was 1.89 h in series [3] and 3.48 h in [8]. The bioavailability in [4] amounted to 38.6%. Further, the “CL(app)” value with Rattus norvegicus [5] was determined as 30.7 mL/min/kg. In series [6], this compound displayed a Cmax of 988 ng/mL. In [7], this compound showed an AUC(0-inf) of 2770 ng·h/mL. Further, the exposure (AUC) in the series with Rattus norvegicus [9] was found to be 5311 ng·h/mL.

Values taken from ChEMBL document CHEMBL4033795, “Design, Synthesis, and Structure-Activity Relationship Study of 2-Oxo-3,4-dihydropyrimido[4,5- d]pyrimidines as New Colony Stimulating Factor 1 Receptor (CSF1R) Kinase Inhibitors” (J Med Chem, 2018).
